{"source": "ChEMBL document CHEMBL4334447", "about": "“Discovery of 4-Aminoquinoline-3-carboxamide Derivatives as Potent Reversible Bruton's Tyrosine Kinase Inhibitors for the Treatment of Rheumatoid Arthritis” (J Med Chem, 2019)", "key": {"[1]": {"assay": "Kinetic aqueous solubility of the compound in pH 7.4 phosphate buffered saline incubated for 24 hrs under shaking condition by HPLC analysis", "type": "physicochemical", "conditions": "read-out: Kinetic_solubility", "outline": "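Dry powder shaken 24 h at 25 °C in 0.1 M phosphate buffer, pH 7.4, then filtered through a 0.45 µm membrane. Concentration determined by HPLC against a standard of the compound in DMSO. Mean of three separate assays in triplicate.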"}, "[2]": {"molecular_target": "Tyrosine-protein kinase BTK (Homo sapiens, UniProt Q06187)", "sequence (Q06187 whole entry, the tested form may be a part)": "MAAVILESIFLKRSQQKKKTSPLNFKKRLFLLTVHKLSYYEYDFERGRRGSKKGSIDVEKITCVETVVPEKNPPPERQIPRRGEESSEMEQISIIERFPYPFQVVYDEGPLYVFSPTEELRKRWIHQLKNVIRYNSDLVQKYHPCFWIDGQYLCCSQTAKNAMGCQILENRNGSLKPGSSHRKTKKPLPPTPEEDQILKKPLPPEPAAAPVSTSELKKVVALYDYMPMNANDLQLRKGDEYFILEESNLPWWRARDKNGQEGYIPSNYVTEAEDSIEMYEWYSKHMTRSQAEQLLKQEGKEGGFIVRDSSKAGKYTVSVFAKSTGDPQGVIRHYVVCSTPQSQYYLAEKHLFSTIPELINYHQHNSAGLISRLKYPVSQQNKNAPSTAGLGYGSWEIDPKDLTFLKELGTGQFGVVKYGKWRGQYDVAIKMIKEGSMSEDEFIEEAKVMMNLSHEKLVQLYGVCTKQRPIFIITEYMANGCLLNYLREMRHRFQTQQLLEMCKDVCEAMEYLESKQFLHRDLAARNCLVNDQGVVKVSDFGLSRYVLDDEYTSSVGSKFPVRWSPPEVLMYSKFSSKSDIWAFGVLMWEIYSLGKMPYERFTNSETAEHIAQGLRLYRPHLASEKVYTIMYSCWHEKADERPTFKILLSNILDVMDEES", "assay": "Reversible inhibition of FAM-labeled peptide binding to full-length human N-terminal GST-tagged BTK (2 to 659 residues) expressed in baculovirus infected Sf21 insect cells at preincubated for 10 mins followed by FAM-labeled peptide addition and measured by off-chip mobility shift assay"}}, "data": [{"molecule": "Cc1cc2cn[nH]c2cc1-c1cccc2c(N)c(C(N)=O)cnc12", "values": [{"measurement": "solubility kinetic at 24 h", "setting": "[1]", "result": 10.5, "unit": "µg/mL"}, {"measurement": "IC50", "setting": "[2]", "result": 72.8, "unit": "nM"}]}]}
